From ChEMBL document CHEMBL4350961, “Discovery of Pyrrolo[3,2- d]pyrimidin-4-one Derivatives as a New Class of Potent and Cell-Active Inhibitors of P300/CBP-Associated Factor Bromodomain” (J Med Chem, 2019)
Active and inactive are the calls of the source. The calls are words filed in the database; no cut-off is given here.

What was measured:
[1] = target: DNA-dependent protein kinase catalytic subunit (Homo sapiens) (UniProt P78527); test: Inhibition of recombinant full-length human DNA-PK at 10 uM using GST-cMyc-p53 as substrate measured after 40 mins by fluorescence assay
[2] = target: Serine/threonine-protein kinase SIK2 (Homo sapiens) (UniProt Q9H0K1); test: Inhibition of human SIK2 (1 to 276 residues) using KKKVSRSGLYRSPSMPENLNRPR as substrate measured after 40 mins in presence of [gamma33P]ATP by scintillation counting method
Summary of the method: (§1)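 Kinase panel of 422 kinases screened by Eurofins KinaseProfiler at a single test-compound concentration of 10 µM.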

[3] = system: Epidermal growth factor receptor (Homo sapiens), P00533 [L858R,T790M]; test: Inhibition of recombinant human EGFR T790M/L858R mutant (696 to end residues) at 10 uM using GGMEDIYFEFMGGKKK as substrate measured after 40 mins in presence of [gamma33P]ATP by scintillation counting method
[4] = Cmax in Sprague-Dawley rat at 10 mg/kg, po administered via gavage by LC-MS/MS analysis; format: ADME, organism-based; parameters: dose 10 mg/kg, route oral; conditions: in vivo
Summary of the method: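 Serial jugular-vein blood taken at set times, spun to plasma at 4 ℃, stored at -80 °C. Plasma extracted with acetonitrile containing internal standard, quantified by LC-MS/MS; noncompartmental fit.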

[5] = target: SWI/SNF-related matrix-associated actin-dependent regulator of chromatin subfamily A member 4 (Homo sapiens) (UniProt P51532); test: Binding affinity to human partial length SMARCA4 (A1448 to S1575 residues) expressed in bacterial expression system at 1 uM by BROMOscan assay
Summary of the method: (§2)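 BROMOscan bromodomain cross-screen run by an outside service, compound at 1 µM against 32 recombinant bromodomains. Binding given as percent of control.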

[6] = target: Serine/threonine-protein kinase pim-3 (Homo sapiens) (UniProt Q86V86); test: Inhibition of recombinant human Pim3 (2 to end residues) at 10 uM using RSRHSSYPAGT as substrate measured after 40 mins in presence of [gamma33P]ATP by scintillation counting method
[7] = target: Cyclin-dependent kinase-like 1 (Homo sapiens) (UniProt Q00532); test: Inhibition of recombinant human CDKL1 (1 to 303 residues) at 10 uM using RRRFRPASPLRGP as substrate measured after 120 mins in presence of [gamma33P]ATP by scintillation counting method
[8] = target: Ribosomal protein S6 kinase alpha-2 (Homo sapiens) (UniProt Q15349); test: Inhibition of recombinant full-length human Rsk3 at 10 uM using KKKNRTLSVA as substrate measured after 40 mins in presence of [gamma33P]ATP by scintillation counting method
[9] = system: Receptor-type tyrosine-protein kinase FLT3 (Homo sapiens), P36888 [D835Y]; test: Inhibition of recombinant human Flt3 D835Y mutant (564 to end residues) at 10 uM using EAIYAAPFAKKK as substrate measured after 40 mins in presence of [gamma33P]ATP by scintillation counting method
[10] = target: Phosphatidylinositol 4-phosphate 5-kinase type-1 gamma (Homo sapiens) (UniProt O60331); test: Inhibition of recombinant full-length human PIP5K1gamma at 10 uM using phosphatidylinositol 4-phosphate as substrate measured after 40 mins by HTRF assay
[11] = system: PI3-kinase p110-alpha/p85-alpha (Homo sapiens), P27986+P42336 [E542K]; test: Inhibition of recombinant full-length human PI3K p110alpha/p85alpha E542K mutant at 10 uM using phosphatidylinositol-4, 5-bisphosphate as substrate measured after 40 mins by fluorescence assay; format: protein-complex assay
[12] = target: Tyrosine-protein kinase receptor TYRO3 (Homo sapiens) (UniProt Q06418); test: Inhibition of human RSE (451 to end residues) using KVEKIGEGTYGVVYK as substrate measured after 40 mins in presence of [gamma33P]ATP by scintillation counting method; summary of the method: as §1
[13] = system: Mast/stem cell growth factor receptor Kit (Homo sapiens), P10721 [D816V]; test: Inhibition of recombinant human c-Kit D816V mutant (544 to end residues) at 10 uM using poly(Glu, Tyr) 4:1 as substrate measured after 40 mins in presence of [gamma33P]ATP by scintillation counting method
[14] = system: Tyrosine-protein kinase ABL1 (Homo sapiens), P00519 [Y253F]; test: Inhibition of recombinant human ABL Y253F mutant (27 to end residues) at 10 uM using EAIYAAPFAKKK as substrate measured after 40 mins in presence of [gamma33P]ATP by scintillation counting method
[15] = system: Tyrosine-protein kinase Blk (Homo sapiens), P51451 [UNDEFINED MUTATION]; test: Inhibition of full-length recombinant human BLK M287V mutant at 10 uM using poly(Glu, Tyr) 4:1 as substrate measured after 40 mins in presence of [gamma33P]ATP by scintillation counting method; summary of the method: as §1
[16] = target: ATPase family AAA domain-containing protein 2 (Homo sapiens) (UniProt Q6PL18); test: Binding affinity to human partial length ATAD2A (Q981 to R1108 residues) expressed in bacterial expression system at 1 uM by BROMOscan assay; summary of the method: as §2
[17] = target: Bromodomain-containing protein 9 (Homo sapiens) (UniProt Q9H8M2); test: Binding affinity to human N-terminal His-tagged BRD9 assessed as change in melting temperature at 10 uM by SYPRO orange dye-based fluorescence assay
Summary of the method: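 Thermal shift with His-tagged human bromodomain at 2 μM final in 10 mM HEPES pH 7.5, 500 mM NaCl. Compound at 10 μM final with 0.1% DMSO; SYPRO Orange at 1:1000. Equilibrated 3 min at 25 °C, then heated from 25 to 95 °C at 1 °C/min. Melting temperature shift taken from fluorescence; at least duplicate.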

[18] = system: Serine/threonine-protein kinase B-raf (Homo sapiens), P15056 [V600E]; test: Inhibition of recombinant human BRAF V599E mutant (416 to end residues) at 10 uM using myelin basic protein as substrate measured after 40 mins in presence of [gamma33P]ATP by scintillation counting method
[19] = target: Casein kinase II subunit alpha' (CK2alpha2, Homo sapiens) (UniProt P19784); test: Inhibition of recombinant full length human CK2alpha2 at 10 uM using RRRDDDSDDD as substrate measured after 40 mins in presence of [gamma33P]ATP by scintillation counting method
[20] = target: Protein-tyrosine kinase 2-beta (Homo sapiens) (UniProt Q14289); test: Inhibition of recombinant full-length human Pyk2 at 10 uM using poly(Glu, Tyr) 4:1 as substrate measured after 40 mins in presence of [gamma33P]ATP by scintillation counting method
[21] = system: Epidermal growth factor receptor (Homo sapiens), P00533 [L858R]; test: Inhibition of recombinant human EGFR L858R mutant (696 to end residues) at 10 uM using poly(Glu, Tyr) 4:1 as substrate measured after 40 mins in presence of [gamma33P]ATP by scintillation counting method
Sequence of Epidermal growth factor receptor (Homo sapiens), P00533 [L858R] (P00533 whole entry L858R): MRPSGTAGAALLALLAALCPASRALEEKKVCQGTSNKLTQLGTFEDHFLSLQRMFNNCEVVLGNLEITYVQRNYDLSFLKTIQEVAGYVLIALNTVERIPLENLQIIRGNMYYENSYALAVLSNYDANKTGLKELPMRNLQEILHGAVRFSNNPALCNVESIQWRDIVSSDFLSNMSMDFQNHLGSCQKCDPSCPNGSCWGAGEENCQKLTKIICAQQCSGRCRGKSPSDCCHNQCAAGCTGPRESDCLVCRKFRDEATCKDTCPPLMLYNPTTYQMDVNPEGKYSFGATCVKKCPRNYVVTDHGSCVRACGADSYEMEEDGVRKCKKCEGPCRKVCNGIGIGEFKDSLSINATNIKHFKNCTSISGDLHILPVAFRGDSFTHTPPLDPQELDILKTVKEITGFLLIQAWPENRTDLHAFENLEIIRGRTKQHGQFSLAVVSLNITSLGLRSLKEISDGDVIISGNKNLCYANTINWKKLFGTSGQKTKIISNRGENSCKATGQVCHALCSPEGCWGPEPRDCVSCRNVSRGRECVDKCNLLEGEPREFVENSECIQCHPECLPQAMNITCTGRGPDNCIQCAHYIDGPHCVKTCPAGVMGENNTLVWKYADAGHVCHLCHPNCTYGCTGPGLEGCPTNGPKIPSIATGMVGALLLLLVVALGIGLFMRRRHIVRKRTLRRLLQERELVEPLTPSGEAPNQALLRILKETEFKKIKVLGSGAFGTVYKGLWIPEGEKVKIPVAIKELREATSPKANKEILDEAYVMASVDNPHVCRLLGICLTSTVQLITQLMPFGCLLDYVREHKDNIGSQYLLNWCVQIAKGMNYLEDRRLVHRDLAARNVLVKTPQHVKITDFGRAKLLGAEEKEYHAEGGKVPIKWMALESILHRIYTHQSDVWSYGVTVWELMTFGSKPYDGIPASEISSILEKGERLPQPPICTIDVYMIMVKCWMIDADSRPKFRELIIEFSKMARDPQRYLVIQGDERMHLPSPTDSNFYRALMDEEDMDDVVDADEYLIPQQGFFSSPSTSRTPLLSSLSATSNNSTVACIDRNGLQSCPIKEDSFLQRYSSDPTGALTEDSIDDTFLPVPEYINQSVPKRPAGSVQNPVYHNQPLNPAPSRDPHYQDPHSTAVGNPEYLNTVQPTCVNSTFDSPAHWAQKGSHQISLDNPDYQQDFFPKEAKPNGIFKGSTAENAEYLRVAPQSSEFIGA

Sequence of Epidermal growth factor receptor (Homo sapiens), P00533 [L858R,T790M] (P00533 whole entry T790M/L858R, looked up): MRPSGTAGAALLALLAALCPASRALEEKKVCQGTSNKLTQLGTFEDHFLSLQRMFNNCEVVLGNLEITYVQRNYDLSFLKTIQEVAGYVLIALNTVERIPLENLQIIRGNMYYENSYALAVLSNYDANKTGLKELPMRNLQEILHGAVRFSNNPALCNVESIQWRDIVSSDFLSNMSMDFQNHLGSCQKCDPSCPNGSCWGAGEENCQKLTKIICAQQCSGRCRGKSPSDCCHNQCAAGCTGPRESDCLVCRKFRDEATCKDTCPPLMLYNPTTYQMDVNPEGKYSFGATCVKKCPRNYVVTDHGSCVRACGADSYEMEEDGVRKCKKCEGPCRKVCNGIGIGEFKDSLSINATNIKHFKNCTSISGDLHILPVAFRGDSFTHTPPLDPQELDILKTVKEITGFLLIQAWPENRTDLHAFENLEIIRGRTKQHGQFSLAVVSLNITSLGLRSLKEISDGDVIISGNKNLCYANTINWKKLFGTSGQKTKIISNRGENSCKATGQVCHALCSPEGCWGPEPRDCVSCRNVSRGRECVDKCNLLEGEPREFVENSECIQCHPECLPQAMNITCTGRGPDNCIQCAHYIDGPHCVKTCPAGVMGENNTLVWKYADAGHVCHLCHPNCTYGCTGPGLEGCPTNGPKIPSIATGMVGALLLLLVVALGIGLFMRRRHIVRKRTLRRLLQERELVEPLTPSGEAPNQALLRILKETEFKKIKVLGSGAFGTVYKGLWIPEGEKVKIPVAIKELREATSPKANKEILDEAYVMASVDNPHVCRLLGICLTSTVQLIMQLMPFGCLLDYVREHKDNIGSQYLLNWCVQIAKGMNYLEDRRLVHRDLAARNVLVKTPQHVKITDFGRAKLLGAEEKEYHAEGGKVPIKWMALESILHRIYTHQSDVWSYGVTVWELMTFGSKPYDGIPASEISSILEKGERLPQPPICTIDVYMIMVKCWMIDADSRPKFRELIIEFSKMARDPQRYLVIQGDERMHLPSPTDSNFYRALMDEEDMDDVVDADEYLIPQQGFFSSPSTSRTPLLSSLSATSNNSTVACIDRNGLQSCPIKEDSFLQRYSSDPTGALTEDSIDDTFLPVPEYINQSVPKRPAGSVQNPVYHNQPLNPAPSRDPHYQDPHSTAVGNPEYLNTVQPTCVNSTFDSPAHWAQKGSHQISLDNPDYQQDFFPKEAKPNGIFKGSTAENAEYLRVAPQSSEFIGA
Sequence of Cyclin-dependent kinase-like 1 (Homo sapiens) (Q00532 whole entry, the tested form may be a part): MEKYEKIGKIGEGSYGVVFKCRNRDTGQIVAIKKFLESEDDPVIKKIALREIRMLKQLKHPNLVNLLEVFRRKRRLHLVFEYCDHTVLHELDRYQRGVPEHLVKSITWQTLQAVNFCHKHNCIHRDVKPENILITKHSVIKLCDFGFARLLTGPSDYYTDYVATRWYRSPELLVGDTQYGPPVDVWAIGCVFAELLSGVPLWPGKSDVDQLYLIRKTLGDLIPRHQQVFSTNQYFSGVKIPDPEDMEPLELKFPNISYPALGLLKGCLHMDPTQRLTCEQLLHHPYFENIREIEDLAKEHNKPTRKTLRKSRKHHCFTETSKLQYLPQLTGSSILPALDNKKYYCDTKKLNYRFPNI
Sequence of SWI/SNF-related matrix-associated actin-dependent regulator of chromatin subfamily A member 4 (Homo sapiens) (P51532 whole entry, the tested form may be a part): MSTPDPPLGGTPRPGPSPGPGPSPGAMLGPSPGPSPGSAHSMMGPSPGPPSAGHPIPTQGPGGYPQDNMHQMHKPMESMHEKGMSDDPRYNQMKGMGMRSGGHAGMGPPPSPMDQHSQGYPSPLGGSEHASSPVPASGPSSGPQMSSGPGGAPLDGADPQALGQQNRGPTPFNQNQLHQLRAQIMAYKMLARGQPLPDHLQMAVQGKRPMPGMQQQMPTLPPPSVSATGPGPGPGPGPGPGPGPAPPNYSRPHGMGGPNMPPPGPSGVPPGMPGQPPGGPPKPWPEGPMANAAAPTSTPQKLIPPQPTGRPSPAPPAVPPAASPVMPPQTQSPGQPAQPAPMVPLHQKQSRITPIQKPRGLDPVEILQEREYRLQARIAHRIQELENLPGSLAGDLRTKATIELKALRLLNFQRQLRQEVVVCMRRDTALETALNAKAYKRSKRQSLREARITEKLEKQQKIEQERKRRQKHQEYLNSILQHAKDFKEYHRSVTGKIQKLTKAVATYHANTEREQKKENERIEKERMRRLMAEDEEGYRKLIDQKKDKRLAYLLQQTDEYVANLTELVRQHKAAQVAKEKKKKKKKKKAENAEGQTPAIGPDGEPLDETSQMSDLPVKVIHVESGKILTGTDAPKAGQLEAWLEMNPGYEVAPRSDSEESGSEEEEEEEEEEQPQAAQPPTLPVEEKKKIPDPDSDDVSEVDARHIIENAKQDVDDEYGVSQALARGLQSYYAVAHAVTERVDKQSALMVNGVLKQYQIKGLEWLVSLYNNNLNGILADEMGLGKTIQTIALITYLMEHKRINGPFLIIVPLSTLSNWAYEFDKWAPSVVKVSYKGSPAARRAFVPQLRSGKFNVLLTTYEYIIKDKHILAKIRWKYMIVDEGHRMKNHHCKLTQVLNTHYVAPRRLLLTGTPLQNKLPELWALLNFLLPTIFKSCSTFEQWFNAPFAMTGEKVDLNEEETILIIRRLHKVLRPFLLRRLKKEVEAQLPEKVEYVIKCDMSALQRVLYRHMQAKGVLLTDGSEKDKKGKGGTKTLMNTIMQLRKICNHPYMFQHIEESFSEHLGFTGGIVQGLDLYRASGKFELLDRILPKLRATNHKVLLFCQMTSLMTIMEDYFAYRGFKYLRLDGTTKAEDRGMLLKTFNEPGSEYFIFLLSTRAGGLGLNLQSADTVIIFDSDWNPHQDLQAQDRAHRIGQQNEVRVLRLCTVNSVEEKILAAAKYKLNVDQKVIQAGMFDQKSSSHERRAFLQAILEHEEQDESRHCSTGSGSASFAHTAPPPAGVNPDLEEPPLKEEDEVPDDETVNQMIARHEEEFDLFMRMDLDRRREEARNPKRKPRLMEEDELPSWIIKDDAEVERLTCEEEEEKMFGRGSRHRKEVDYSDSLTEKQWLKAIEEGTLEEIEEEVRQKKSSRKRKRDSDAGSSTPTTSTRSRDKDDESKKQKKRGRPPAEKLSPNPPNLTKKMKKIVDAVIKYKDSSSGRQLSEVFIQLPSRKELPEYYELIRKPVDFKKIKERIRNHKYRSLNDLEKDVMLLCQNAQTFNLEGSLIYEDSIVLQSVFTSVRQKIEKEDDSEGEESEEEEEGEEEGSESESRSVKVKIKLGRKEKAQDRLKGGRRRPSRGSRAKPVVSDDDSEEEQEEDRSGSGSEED
Sequence of Bromodomain-containing protein 9 (Homo sapiens) (Q9H8M2 whole entry): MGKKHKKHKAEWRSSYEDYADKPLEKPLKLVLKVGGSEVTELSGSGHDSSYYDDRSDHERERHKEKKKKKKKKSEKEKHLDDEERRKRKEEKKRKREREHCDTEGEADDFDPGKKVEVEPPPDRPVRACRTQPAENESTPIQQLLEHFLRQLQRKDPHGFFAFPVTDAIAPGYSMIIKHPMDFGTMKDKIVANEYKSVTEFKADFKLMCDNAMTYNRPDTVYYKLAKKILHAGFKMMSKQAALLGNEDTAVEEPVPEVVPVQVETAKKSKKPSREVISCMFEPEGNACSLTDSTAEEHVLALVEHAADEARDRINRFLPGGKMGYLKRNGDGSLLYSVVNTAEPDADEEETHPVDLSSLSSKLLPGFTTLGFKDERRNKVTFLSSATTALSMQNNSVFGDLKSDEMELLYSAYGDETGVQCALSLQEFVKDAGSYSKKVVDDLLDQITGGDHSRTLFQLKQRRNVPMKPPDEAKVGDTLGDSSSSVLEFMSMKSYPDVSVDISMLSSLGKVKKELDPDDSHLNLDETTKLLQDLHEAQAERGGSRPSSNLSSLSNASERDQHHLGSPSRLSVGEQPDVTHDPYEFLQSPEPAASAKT

With CN1C[C@H](Nc2nc3cc[nH]c3c(=O)n2C)C[C@H](c2ccc3c(c2)OCCO3)C1 the inhibition [1] was “inactive”, the inhibition [2] was “inactive” and the inhibition [3] was “inactive”. For the same compound, the Cmax [4] was 1420 ng/mL, the Activity [5] was “inactive” and the inhibition [6] was “inactive”. The inhibition [7] was “inactive”, the inhibition [8] was “inactive” and the inhibition [9] was “inactive”. The inhibition [10] was “inactive”, the inhibition [11] was “inactive” and the inhibition [12] was “inactive”. The inhibition [13] was “inactive”, the inhibition [14] was “inactive” and the inhibition [15] was “inactive”. The Activity [16] was “inactive”, the ΔTm [17] was 2.1 °C and the inhibition [18] was “inactive”. The inhibition [19] was “inactive”, the inhibition [20] was “inactive” and the inhibition [21] was “inactive”.
